The target of one data set is Acetylcholinesterase (Homo sapiens, UniProt P22303). In words: Inhibition of human whole RBC AChE pretreated for 30 mins by Ellman technique.
A further data set addresses Cholinesterase (Homo sapiens, UniProt P06276). The experiment in a line: Inhibition of human plasma BChE pretreated for 30 mins by Ellman technique. The data set is classed as cell-free.
Data set [1] relates to Rattus norvegicus. The experiment in a line: Ex vivo inhibition of cholinesterase in Fischer-344 rat plasma at 10 mg/kg, ip after 60 mins by spectrophotometric analysis. It counts as functional. Particulars: Fischer-344, Plasma, 1 h, route intraperitoneal. In short, it runs like this: (§1)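 Anesthetized rats given 10 mg/kg i.p.; predrug blood for resting activity, then samples 5 min to 24 hr, centrifuged, plasma frozen at −80° C. Thawed plasma (10 ul) in 0.1 M sodium phosphate pH 7.4 ± iso-OMPA, then DTNB plus S-butyrylthiocholine; 412 nm read 20 min later, r.t., duplicates. Iso-OMPA-sensitive difference expressed as percent of predrug level.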

In data set [2] the test system is Rattus norvegicus. The experiment in a line: Ex vivo inhibition of cholinesterase in Fischer-344 rat plasma at 10 mg/kg, ip after 24 hrs by spectrophotometric analysis. The data set is classed as functional. The conditions noted are these: Fischer-344, Plasma, route intraperitoneal. In short, it runs like this: as §1
Data set [3] has as its system Rattus norvegicus. The experiment in a line: Toxicity in Fischer-344 rat assessed as tremor at 10 mg/kg, ip. It counts as organism-based. Further details: dose 10 mg/kg, route intraperitoneal. The conditions noted are these: in vivo.
Data set [4] deals with Rattus norvegicus. In words: Toxicity in Fischer-344 rat assessed as lacrimation and salivation at 10 mg/kg, ip. It counts as organism-based. Further details: dose 10 mg/kg, route intraperitoneal. Particulars: in vivo.

pIC50: −log10 of the molar value.

Chain of Cholinesterase (P06276 whole entry): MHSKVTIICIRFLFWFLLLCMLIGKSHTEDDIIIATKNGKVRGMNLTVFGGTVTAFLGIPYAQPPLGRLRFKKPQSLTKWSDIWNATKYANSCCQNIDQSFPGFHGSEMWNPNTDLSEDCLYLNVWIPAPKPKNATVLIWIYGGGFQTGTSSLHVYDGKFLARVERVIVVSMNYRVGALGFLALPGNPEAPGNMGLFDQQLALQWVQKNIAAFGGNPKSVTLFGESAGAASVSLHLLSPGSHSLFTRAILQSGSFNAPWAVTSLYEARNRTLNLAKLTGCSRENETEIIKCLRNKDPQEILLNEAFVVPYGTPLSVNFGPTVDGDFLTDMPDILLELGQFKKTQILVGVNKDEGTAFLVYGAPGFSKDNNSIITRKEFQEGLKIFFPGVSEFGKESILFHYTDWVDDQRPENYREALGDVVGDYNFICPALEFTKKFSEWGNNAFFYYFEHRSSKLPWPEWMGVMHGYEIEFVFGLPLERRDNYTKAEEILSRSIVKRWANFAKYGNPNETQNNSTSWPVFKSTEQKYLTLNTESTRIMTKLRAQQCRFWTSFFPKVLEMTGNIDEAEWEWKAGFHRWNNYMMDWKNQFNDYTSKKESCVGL
Chain of Acetylcholinesterase (P22303 whole entry): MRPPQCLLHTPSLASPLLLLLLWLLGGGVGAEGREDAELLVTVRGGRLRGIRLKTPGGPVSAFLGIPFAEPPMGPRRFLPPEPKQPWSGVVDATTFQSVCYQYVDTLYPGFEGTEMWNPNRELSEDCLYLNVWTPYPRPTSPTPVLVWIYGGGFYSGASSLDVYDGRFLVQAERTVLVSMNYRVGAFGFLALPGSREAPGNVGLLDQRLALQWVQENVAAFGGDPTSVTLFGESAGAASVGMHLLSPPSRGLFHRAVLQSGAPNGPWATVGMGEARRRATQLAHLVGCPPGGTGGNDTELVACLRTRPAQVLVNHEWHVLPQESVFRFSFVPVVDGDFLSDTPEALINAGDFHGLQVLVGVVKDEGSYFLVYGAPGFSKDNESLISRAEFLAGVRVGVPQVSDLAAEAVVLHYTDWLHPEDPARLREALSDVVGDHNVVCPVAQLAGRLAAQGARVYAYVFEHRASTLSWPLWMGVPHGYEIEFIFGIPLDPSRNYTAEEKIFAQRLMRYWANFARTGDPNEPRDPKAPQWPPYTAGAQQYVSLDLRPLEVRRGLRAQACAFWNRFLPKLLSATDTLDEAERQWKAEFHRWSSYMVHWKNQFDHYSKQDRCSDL

`Cc1ccccc1NC(=O)Oc1ccc2c(c1)[C@]1(C)CC[N+](C)(C)C1N2C` (some centres not stated): on Acetylcholinesterase, the pIC50 is 7.84. In the case of `CN(C)c1cccc(OC(=O)Nc2ccccc2)c1`, the pIC50 on Acetylcholinesterase was 5.60; at Cholinesterase, 4.74.

`C[N+](C)(C)c1cccc(OC(=O)Nc2ccccc2)c1`: the results for the pIC50 at Acetylcholinesterase and at Cholinesterase were 5.73 and 4.74, respectively. For the compound `CC(C)c1ccc(NC(=O)Oc2ccc3c(c2)[C@]2(C)CC[N+](C)(CCc4ccccc4)C2N3C)cc1` (some centres not stated), the pIC50 at Acetylcholinesterase is 6.52. Same read-out and setting: the result for `C[n+]1cccc(OC(=O)Nc2ccccc2)c1` reads < 4.52. Consider `O=C(Nc1ccccc1)Oc1cccnc1`, for which the pIC50 at Acetylcholinesterase and at Cholinesterase was < 4.52 each time. For the compound `CN1c2ccc(OC(=O)Nc3ccccc3)cc2[C@]2(C)CC[N+](C)(C)C12` (some centres not stated), the negative logarithm of the IC50 (pIC50) at Acetylcholinesterase is 7.60. As for `CNC(=O)Oc1ccc2c(c1)[C@]1(C)CC[N+](C)(C)C1N2C` (some centres not stated), at Acetylcholinesterase, the pIC50 was 7.58. Regarding `CN(C)C(=O)Oc1cccc([N+](C)(C)C)c1` [NEOSTIGMINE METHYLSULFATE], on Cholinesterase, the pIC50 is 7.22. As for `CC(C)c1ccc(NC(=O)Oc2ccc3c(c2)[C@]2(C)CC[N+](C)(C)C2N3C)cc1.[Br-]` (some centres not stated), on Acetylcholinesterase, the pIC50 is 6.84. Further, the inhibition in vivo at 10 mg/kg came out at 66% with Rattus norvegicus [1] and 33% in the data set with Rattus norvegicus [2]. Also, the Activity entry with Rattus norvegicus [3] and with Rattus norvegicus [4] was “Non-toxic” each time.

Values taken from ChEMBL document CHEMBL1177652 (Bioorg Med Chem, 2010).
